The text below walks through data of ChEMBL document CHEMBL3259739, “Synthesis and structure-activity relationship of trisubstituted thiazoles as Cdc7 kinase inhibitors” (Eur J Med Chem, 2014).

Test [1] addresses T1, Mitogen-activated protein kinase 12 (Homo sapiens) (UniProt P53778).
T1 sequence (whole entry): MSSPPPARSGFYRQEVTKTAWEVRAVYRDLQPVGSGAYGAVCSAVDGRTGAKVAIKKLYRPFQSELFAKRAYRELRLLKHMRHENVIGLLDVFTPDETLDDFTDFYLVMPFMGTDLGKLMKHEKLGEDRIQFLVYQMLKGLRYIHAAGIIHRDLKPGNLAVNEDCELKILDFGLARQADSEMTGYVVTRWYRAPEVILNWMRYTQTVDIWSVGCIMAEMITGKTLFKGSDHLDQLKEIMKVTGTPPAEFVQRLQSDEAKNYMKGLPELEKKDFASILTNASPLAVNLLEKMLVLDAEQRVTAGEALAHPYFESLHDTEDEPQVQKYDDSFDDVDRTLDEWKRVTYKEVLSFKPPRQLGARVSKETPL
The test can be described thus: Inhibition of p38-gamma (unknown origin) at 1 uM relative to control; values are per cent of control.

For test [2], the target named is Ribosomal protein S6 kinase beta-1 (Homo sapiens) (UniProt P23443). The test can be described thus: Inhibition of S6K1 (unknown origin) at 1 uM relative to control. The conditions noted are these: values are per cent of control. In outline:
(§1)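 KinomeSCAN competitive binding panel of 100 kinases; compounds tested at 1 µM in duplicate; read-out is percent […] control.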

For test [3], the target named is 5'-AMP-activated protein kinase catalytic subunit alpha-1 (Homo sapiens) (UniProt Q13131). The test can be described thus: Inhibition of AMPKalpha1 (unknown origin) at 1 uM relative to control; values are per cent of control.
For test [4], the target named is T2, Serine/threonine-protein kinase PLK4 (Homo sapiens) (UniProt O00444).
T2 sequence (whole entry): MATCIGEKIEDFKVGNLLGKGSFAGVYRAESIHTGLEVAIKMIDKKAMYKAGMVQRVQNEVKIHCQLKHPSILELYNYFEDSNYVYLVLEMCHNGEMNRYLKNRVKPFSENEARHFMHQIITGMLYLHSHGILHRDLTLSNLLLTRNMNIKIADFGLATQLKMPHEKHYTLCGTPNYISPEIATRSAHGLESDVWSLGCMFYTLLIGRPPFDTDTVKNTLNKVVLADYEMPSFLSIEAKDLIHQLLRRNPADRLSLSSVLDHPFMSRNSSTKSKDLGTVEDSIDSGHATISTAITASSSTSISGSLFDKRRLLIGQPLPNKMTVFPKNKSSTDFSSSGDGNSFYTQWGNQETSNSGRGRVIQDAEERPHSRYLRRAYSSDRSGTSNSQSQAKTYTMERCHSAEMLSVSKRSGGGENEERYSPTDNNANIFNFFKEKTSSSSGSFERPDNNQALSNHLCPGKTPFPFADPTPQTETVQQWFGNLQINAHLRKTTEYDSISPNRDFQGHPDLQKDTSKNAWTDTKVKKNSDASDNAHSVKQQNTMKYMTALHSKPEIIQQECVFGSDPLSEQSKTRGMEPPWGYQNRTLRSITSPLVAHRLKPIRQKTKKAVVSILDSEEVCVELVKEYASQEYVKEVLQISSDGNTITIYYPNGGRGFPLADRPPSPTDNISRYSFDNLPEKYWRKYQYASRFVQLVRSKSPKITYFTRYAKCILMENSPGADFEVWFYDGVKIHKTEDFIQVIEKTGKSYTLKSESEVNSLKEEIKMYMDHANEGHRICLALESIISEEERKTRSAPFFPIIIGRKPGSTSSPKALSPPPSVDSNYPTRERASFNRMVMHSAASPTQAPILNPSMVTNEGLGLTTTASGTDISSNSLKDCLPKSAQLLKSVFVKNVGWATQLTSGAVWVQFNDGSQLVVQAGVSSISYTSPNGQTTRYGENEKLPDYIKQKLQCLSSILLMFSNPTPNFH
The test can be described thus: Inhibition of PLK4 (unknown origin) at 1 uM relative to control. The conditions noted are these: values are per cent of control. An outline of the steps:
as §1

The target in test [5] is Mitogen-activated protein kinase 14 (Homo sapiens) (UniProt Q16539). The test can be described thus: Inhibition of p38-alpha (unknown origin) at 1 uM relative to control; values are per cent of control.
In test [6] the target is Mitogen-activated protein kinase kinase kinase 9 (Homo sapiens) (UniProt P80192). The test can be described thus: Inhibition of MLK1 (unknown origin) at 1 uM relative to control; values are per cent of control.
In test [7] the target is Death-associated protein kinase 1 (Homo sapiens) (UniProt P53355). The test can be described thus: Inhibition of DAPK1 (unknown origin) at 1 uM relative to control; values are per cent of control.
Test [8] has as its target T3, Aurora kinase A (Homo sapiens) (UniProt O14965).
T3 sequence (whole entry): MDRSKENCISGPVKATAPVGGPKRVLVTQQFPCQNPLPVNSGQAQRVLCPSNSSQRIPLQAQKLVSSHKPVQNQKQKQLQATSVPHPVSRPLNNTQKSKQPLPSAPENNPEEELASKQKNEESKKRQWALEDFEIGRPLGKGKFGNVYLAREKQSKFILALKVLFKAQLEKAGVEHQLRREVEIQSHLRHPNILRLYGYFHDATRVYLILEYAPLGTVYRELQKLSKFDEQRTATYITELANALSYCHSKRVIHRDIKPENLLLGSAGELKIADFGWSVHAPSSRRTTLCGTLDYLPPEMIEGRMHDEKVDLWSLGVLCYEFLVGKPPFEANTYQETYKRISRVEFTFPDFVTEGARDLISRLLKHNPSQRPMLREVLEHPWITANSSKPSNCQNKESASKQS
The test can be described thus: Inhibition of AURKA (unknown origin) at 1 uM relative to control; values are per cent of control.

In test [9] the target is Ephrin type-A receptor 4 (Homo sapiens) (UniProt P54764). The test can be described thus: Inhibition of EPHA4 (unknown origin) at 1 uM relative to control; values are per cent of control.
In test [10] the target is Angiopoietin-1 receptor (Homo sapiens) (UniProt Q02763). The test can be described thus: Inhibition of TIE2 (unknown origin) at 1 uM relative to control. The conditions noted are these: values are per cent of control. An outline of the steps: as §1
For test [11], the target named is Tyrosine-protein kinase SYK (Homo sapiens) (UniProt P43405). The test can be described thus: Inhibition of SYK (unknown origin) at 1 uM relative to control. The conditions noted are these: values are per cent of control.
In test [12] the target is Epidermal growth factor receptor (Homo sapiens) (UniProt P00533). The test can be described thus: Inhibition of EGFR (unknown origin) at 1 uM relative to control; values are per cent of control.
The target of test [13] is Epithelial discoidin domain-containing receptor 1 (Homo sapiens) (UniProt Q08345). The test can be described thus: Inhibition of DDR1 (unknown origin) at 1 uM relative to control; values are per cent of control.
The target of test [14] is Interferon-induced, double-stranded RNA-activated protein kinase (Homo sapiens) (UniProt P19525). The test can be described thus: Inhibition of PRKR (unknown origin) at 1 uM relative to control. The conditions noted are these: values are per cent of control. In outline: as §1
Chain of Interferon-induced, double-stranded RNA-activated protein kinase (Homo sapiens) (P19525 whole entry): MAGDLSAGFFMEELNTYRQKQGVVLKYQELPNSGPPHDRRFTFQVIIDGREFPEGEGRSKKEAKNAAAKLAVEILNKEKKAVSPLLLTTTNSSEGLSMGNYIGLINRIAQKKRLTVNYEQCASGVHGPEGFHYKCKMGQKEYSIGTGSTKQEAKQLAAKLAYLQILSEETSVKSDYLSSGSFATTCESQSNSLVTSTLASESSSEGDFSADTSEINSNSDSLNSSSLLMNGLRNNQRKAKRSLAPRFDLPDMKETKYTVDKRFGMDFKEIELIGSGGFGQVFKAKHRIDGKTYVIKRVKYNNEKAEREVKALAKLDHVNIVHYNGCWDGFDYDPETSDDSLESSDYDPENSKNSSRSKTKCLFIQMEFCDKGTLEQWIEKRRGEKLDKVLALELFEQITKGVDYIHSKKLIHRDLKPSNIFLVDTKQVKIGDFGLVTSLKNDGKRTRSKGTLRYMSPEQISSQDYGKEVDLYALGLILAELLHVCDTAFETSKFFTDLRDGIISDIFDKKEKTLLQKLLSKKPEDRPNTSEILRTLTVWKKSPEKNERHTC

Chain of Angiopoietin-1 receptor (Homo sapiens) (Q02763 whole entry): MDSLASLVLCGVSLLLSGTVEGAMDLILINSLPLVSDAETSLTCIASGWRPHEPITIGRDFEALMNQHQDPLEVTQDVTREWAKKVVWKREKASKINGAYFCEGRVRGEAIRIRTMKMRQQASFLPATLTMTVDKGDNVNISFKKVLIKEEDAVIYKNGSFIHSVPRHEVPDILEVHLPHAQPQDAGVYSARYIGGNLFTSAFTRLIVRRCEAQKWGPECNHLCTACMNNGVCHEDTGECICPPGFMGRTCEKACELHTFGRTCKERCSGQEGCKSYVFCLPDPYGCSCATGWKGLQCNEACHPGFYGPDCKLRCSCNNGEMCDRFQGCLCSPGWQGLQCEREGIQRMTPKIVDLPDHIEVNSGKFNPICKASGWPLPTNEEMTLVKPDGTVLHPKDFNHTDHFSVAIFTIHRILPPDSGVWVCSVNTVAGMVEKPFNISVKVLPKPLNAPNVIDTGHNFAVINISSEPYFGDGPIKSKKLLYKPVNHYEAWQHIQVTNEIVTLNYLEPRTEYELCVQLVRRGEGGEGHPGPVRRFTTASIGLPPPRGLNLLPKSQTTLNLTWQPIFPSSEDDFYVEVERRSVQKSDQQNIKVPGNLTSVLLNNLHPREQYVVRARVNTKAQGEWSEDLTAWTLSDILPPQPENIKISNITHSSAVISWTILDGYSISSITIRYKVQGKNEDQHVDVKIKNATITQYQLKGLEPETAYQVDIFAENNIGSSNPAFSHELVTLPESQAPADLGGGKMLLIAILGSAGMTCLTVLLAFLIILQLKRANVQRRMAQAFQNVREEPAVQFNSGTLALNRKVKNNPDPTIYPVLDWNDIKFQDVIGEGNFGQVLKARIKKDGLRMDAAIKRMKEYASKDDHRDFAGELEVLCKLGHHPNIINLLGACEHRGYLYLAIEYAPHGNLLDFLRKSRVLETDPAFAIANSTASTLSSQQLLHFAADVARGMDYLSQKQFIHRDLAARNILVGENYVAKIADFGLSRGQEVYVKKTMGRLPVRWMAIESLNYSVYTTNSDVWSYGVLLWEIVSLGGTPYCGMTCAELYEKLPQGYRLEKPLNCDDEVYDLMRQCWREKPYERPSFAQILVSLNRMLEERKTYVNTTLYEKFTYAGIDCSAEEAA
Chain of Ephrin type-A receptor 4 (Homo sapiens) (P54764 whole entry): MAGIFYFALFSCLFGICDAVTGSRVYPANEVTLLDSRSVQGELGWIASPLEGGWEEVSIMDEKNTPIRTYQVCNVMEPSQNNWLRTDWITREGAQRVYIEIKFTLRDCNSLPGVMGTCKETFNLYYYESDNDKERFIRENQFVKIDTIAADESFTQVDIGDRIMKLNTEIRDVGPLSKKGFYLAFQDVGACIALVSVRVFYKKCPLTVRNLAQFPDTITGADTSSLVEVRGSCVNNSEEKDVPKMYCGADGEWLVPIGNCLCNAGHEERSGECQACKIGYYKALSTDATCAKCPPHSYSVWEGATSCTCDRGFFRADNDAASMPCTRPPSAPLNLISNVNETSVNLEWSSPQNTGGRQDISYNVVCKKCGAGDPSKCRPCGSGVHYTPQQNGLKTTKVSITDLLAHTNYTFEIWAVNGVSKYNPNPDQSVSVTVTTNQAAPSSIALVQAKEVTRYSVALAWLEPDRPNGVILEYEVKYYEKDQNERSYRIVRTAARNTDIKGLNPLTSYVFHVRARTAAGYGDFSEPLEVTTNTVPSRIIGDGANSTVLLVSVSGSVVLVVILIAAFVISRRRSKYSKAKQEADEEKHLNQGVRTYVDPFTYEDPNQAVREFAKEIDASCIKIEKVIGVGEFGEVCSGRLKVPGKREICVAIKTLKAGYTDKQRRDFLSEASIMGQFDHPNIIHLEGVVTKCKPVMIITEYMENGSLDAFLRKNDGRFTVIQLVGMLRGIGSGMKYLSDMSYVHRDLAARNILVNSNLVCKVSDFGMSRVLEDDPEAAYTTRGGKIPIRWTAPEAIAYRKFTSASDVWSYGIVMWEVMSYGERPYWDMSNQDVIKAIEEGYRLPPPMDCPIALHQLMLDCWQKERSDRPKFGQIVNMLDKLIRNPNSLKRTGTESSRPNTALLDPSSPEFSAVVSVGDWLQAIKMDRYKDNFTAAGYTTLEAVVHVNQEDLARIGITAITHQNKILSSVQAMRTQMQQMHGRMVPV
Chain of Epithelial discoidin domain-containing receptor 1 (Homo sapiens) (Q08345 whole entry, the tested form may be a part): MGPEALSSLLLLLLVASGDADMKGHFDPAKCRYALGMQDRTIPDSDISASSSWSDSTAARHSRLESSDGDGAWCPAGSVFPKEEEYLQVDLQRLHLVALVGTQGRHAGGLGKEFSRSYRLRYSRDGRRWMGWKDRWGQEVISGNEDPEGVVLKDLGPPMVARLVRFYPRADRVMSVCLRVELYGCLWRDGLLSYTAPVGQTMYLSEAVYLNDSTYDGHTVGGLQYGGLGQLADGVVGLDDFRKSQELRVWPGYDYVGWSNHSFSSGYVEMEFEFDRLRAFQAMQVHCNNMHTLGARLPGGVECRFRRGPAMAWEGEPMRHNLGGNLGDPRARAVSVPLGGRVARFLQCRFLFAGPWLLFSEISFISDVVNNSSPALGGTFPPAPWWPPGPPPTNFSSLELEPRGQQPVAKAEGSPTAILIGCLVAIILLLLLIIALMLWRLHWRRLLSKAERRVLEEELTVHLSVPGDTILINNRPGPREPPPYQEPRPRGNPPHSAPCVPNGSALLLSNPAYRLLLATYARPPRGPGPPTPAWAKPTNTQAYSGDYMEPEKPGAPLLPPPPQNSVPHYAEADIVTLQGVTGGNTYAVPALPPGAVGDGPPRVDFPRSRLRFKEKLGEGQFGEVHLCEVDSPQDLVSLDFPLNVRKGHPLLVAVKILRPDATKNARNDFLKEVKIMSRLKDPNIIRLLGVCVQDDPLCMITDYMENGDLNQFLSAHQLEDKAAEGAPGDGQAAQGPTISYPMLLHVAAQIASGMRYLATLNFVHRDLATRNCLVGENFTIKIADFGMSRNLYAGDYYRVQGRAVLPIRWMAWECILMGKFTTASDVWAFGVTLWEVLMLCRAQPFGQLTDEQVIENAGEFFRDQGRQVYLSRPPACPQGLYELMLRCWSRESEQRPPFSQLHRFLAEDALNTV
Chain of Ribosomal protein S6 kinase beta-1 (Homo sapiens) (P23443 whole entry, looked up): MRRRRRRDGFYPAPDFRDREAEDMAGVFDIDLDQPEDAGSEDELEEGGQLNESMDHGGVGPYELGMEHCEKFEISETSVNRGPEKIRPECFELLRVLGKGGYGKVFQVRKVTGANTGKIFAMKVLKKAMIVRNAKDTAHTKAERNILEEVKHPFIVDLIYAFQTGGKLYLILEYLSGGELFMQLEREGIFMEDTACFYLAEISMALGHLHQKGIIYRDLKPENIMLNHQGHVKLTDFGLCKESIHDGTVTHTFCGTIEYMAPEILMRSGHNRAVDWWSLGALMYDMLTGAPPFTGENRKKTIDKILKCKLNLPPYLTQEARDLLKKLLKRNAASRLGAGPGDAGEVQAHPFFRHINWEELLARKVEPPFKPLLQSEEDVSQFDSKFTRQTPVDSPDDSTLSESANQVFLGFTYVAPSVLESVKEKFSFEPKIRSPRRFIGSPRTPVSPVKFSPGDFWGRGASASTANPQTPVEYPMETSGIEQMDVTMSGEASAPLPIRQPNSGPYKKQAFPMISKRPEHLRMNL
Chain of Mitogen-activated protein kinase 14 (Homo sapiens) (Q16539 whole entry): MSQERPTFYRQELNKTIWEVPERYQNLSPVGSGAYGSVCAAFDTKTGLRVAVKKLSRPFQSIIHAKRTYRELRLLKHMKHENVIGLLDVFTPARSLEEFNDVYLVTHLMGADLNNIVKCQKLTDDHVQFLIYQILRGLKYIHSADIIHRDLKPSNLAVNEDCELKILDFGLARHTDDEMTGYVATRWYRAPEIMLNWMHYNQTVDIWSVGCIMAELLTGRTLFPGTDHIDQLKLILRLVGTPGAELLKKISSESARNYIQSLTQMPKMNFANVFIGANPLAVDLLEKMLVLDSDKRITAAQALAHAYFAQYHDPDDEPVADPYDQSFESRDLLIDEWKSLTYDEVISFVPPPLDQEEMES
Chain of 5'-AMP-activated protein kinase catalytic subunit alpha-1 (Homo sapiens) (Q13131 whole entry, looked up): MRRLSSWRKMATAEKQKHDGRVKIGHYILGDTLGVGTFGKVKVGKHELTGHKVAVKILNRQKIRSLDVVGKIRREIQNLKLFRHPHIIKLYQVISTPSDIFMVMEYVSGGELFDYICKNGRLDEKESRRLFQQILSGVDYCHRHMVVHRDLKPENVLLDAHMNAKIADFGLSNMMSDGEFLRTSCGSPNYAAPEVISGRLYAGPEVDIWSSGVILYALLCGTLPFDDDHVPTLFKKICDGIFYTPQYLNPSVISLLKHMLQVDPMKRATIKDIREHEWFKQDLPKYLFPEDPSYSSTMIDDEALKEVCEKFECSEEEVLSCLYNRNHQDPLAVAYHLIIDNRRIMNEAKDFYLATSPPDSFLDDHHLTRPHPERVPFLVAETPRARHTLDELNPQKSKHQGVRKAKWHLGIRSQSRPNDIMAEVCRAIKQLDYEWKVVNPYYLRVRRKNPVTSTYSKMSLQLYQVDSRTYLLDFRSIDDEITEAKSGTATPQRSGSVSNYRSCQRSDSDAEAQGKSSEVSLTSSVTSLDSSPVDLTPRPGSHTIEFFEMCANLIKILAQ

Turning to `CCOC(=O)c1sc(-c2ccncc2)nc1O`, the residual activity in test [1] is 100%; in test [3], 68%; in test [5] it was 76%; in test [6], 90%; in test [7], 77%; in test [8], 100%. The residual activity amounted to 58% in test [9], 78% in test [12] and 98% in [13]. Further, the residual binding, % of control came to 83% in [2]; 100% in test [4]; 67% in test [10]; 97% in test [11]; 92% in test [14].

As to `NC(=O)c1sc(-c2ccnc(N)n2)nc1-c1ccc(Cl)cc1Cl`, the residual activity in test [1] came out at 65%; in test [3], 100%; in test [5], 95%; in test [6], 99%; in test [7] it was 100%; in [8] it was 77%. Further, the residual activity is 72% in [9], 100% in test [12] and 80% in test [13]. The residual binding, % of control worked out at 75% in [2]; 92% in test [4]; 82% in test [10]; 72% in test [11]; 68% in test [14].

Turning to `COc1ccc(-c2nc(-c3ccnc(N)n3)sc2C(N)=O)c(Cl)c1`, the residual activity in [1] was determined as 91%; in test [3] it was 76%; in [5], 100%; in test [6] it was 94%; in [7], 100%; in test [8], 55%. The residual activity in [9] stood at 100%; in [12], 81%; in [13] it was 84%. The residual binding, % of control came out at 42% in test [2]; 100% in [4]; 99% in test [10]; 56% in [11]; 92% in test [14].
